Data as given in ChEMBL document CHEMBL1144999, “Identification of a novel, selective GABA(A) alpha5 receptor inverse agonist which enhances cognition” (J Med Chem, 2003).

Columns and labels:
[1] = biological target: T1, Gamma-aminobutyric acid receptor subunit alpha-5 (Homo sapiens) (UniProt P31644); assay: Binding selectivity for human gamma-aminobutyric-acid A receptor alpha-5 over GABA A alpha1,alpha2 and alpha-3 receptors
T1 sequence (whole entry): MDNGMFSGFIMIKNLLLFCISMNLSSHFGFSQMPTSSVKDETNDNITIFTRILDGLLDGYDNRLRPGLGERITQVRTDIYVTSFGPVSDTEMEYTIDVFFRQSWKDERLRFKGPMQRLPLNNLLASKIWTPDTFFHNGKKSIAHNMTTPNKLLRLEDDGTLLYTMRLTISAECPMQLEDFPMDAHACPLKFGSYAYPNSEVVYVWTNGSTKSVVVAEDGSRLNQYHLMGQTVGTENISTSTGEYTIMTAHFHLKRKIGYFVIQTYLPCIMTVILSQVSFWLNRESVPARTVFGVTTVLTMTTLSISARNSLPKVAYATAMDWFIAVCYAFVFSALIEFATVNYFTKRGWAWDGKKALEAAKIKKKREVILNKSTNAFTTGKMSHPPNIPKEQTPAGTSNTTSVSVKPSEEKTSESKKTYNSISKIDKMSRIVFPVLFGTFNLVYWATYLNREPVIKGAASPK

[2] = biological target: T2, GABA-A receptor; alpha-2/beta-3/gamma-2 (Homo sapiens, UniProt P18507+P28472+P47869); assay: Binding affinity to human gamma-amino butyric-acid A receptor alpha-2-beta-3-gamma-2, using a [3H]-Ro- 15-1788 radioligand; type: protein-complex assay
T2 sequence (P18507 whole entry): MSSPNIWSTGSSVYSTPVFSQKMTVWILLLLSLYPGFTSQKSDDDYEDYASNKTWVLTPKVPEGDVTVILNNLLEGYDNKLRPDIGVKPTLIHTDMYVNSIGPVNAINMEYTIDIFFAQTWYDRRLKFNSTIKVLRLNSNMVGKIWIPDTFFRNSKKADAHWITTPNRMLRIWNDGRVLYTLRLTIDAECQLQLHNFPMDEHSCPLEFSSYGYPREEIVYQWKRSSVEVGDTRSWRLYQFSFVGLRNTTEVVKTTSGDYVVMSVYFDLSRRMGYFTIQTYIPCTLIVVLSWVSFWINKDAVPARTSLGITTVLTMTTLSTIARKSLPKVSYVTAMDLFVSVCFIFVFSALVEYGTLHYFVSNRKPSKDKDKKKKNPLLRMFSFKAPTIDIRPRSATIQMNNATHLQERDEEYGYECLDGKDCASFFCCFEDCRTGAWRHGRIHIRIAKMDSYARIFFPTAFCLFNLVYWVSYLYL
T2 sequence (P28472 whole entry): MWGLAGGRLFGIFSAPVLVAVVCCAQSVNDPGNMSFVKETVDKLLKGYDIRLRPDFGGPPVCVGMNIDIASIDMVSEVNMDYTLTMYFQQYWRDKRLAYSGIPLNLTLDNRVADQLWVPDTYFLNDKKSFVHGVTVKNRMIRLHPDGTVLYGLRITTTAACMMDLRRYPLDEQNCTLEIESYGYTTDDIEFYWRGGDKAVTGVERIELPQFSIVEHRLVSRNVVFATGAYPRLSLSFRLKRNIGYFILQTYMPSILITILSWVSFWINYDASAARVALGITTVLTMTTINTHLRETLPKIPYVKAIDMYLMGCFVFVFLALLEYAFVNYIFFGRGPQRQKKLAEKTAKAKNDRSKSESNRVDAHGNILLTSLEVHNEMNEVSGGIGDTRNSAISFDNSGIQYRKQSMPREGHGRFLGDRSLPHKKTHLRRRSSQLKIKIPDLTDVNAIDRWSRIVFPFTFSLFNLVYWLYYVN
T2 sequence (P47869 whole entry): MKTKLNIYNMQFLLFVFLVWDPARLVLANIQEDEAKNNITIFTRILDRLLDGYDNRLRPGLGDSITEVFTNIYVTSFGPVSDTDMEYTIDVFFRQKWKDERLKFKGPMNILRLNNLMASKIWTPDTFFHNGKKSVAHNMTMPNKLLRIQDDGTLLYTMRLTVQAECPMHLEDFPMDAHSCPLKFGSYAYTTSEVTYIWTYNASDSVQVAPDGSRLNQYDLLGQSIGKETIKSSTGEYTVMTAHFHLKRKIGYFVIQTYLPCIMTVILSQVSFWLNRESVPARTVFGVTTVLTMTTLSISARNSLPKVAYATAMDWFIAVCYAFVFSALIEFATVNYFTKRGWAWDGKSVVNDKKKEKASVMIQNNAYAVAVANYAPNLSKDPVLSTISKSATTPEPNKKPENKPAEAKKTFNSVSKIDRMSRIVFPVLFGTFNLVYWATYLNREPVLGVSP
Outline: (§1)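 Displacement of [3H]Ro 15-1788 binding from harvested L(tk-) cells stably expressing human recombinant GABA-A receptors with β3 and γ2 subunits plus α1, α2, α3 or α5. […] Ki given as geometric mean ± SEM of three independent determinations.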

[3] = biological target: T3, GABA-A receptor; alpha-1/beta-3/gamma-2 (Homo sapiens, UniProt P14867+P18507+P28472); assay: Binding affinity to human gamma-aminobutyric-acid A receptor alpha-1-beta-3-gamma-2, determined using [3H]-Ro- 15-1788 radioligand; type: protein-complex assay; outline: as §1
T3 sequence (P14867 whole entry): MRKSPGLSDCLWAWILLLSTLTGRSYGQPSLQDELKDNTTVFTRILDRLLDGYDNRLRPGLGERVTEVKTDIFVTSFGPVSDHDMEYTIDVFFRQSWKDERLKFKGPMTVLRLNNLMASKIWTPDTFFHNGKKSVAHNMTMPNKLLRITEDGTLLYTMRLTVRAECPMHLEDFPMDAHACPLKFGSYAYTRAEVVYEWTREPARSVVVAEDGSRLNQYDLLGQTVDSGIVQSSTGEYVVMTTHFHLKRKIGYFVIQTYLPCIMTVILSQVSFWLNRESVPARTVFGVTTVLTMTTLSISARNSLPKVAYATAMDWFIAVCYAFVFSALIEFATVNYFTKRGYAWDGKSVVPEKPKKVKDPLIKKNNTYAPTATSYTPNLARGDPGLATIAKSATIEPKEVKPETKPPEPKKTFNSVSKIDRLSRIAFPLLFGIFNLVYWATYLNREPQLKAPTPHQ
T3 sequence (P18507 whole entry): T2 sequence (P18507 whole entry)
T3 sequence (P28472 whole entry): T2 sequence (P28472 whole entry)

[4] = biological target: T4, GABA-A receptor; alpha-3/beta-3/gamma-2 (Homo sapiens, UniProt P18507+P28472+P34903); assay: Binding affinity to human gamma-amino butyric-acid A receptor alpha-3-beta-3-gamma-2, using a [3H]-Ro- 15-1788 radioligand; type: protein-complex assay; outline: as §1
T4 sequence (P18507 whole entry): T2 sequence (P18507 whole entry)
T4 sequence (P28472 whole entry): T2 sequence (P28472 whole entry)
T4 sequence (P34903 whole entry): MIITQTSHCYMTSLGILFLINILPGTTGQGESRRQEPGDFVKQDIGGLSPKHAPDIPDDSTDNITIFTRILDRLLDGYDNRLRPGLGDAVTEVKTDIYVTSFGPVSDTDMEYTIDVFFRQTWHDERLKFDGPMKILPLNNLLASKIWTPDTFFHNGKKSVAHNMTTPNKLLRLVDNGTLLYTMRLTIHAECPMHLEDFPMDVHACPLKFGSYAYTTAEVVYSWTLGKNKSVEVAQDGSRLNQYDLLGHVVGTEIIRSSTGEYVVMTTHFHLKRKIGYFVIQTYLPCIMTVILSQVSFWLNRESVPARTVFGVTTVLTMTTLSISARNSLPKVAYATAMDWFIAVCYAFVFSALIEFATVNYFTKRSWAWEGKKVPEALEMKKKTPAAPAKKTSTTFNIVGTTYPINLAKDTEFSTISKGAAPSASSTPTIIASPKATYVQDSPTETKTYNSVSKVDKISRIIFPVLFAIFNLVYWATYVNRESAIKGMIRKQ

[5] = biological target: T5, GABA-A receptor; alpha-5/beta-3/gamma-2 (Homo sapiens, UniProt P18507+P28472+P31644); assay: Binding affinity to human GABA A alpha-5-beta-3-gamma-2 receptor, using a [3H]-Ro- 15-1788 radioligand; type: protein-complex assay; outline: as §1
T5 sequence (P18507 whole entry): T2 sequence (P18507 whole entry)
T5 sequence (P28472 whole entry): T2 sequence (P28472 whole entry)
T5 sequence (P31644 whole entry): T1 sequence (whole entry)

[6] = biological target: GABA-A receptor; alpha-5/beta-3/gamma-2 (Homo sapiens) (UniProt P18507+P28472+P31644); assay: Efficacy for GABA-A receptor alpha-5-beta-3-gamma-2 subunits expressed in Xenopus laevis oocytes by two-electrode voltage clamp recording; type: cell-based; conditions: Oocyte
Outline: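 Two-electrode voltage clamp on Xenopus laevis oocytes injected with human α5β3γ2 cDNA, recorded 2-4 days after injection. Expression checked with 3 mM GABA; oocytes with currents <0.3 μA rejected. A GABA EC20 was determined per oocyte. Compound applied at a single concentration near 100× Ki. Efficacy (%) = (current with compound/control EC20 current × 100) − 100.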

Structure (SMILES)	Selectivity [1]	Ki [2] [nM]	Ki [3] [nM]	Ki [4] [nM]	Ki [5] [nM]	Efficacy [6]
CCCCSc1sc(-c2cc[nH]n2)c2c1C(=O)CC(C)(C)C2	10	184	57	182	18	–
CCCSc1sc(-c2cc[nH]n2)c2c1C(=O)CC(C)(C)C2	9	28	22	41	4.6	–
CSc1sc(-c2ncn(C)n2)c2c1C(=O)CC(C)(C)C2	14	49	267	102	19	–
CC1(C)CC(=O)c2c(Sc3nccs3)sc(-c3nccs3)c2C1	28	39	24	28	1.4	-5
CSc1sc(-c2ccc[nH]2)c2c1C(=O)CC(C)(C)C2	> 4	> 300	> 300	> 300	85	–
CSc1sc(-c2cc[nH]n2)c2c1C(=O)CC(C)(C)C2	13	–	–	–	–	-3
CC(C)Oc1sc(-c2cc[nH]n2)c2c1C(=O)CC(C)(C)C2	18	182	119	69	15	–
CC(C)Sc1sc(-c2cc[nH]n2)c2c1C(=O)CC(C)(C)C2	6	–	–	–	–	–
CCc1sc(-c2cc[nH]n2)c2c1C(=O)CC(C)(C)C2	22	162	211	240	11	–
CC1(C)CC(=O)c2c(SCCCO)sc(-c3cc[nH]n3)c2C1	13	46	60	50	4.7	–
CC1(C)CC(=O)c2c(NCCO)sc(-c3cc[nH]n3)c2C1	> 4	> 300	> 300	> 300	78	–
CSc1sc(-c2nccs2)c2c1C(=O)CC(C)(C)C2	28	–	–	–	–	-24
CSc1sc(-c2ccccn2)c2c1C(=O)CC(C)(C)C2	26	–	–	–	–	-31
CC1(C)CC(=O)c2c(Sc3nccs3)sc(-c3cc[nH]n3)c2C1	34	19	4.3	48	1.4	-7
CSc1sc(-c2cncs2)c2c1C(=O)CC(C)(C)C2	12	161	175	159	15	–
CNc1sc(-c2cc[nH]n2)c2c1C(=O)CC(C)(C)C2	> 2	> 300	> 300	> 300	132	–
CSc1sc(-c2nc(C)no2)c2c1C(=O)CC(C)(C)C2	> 8	> 300	> 300	185	37	–
CC1(C)CC(=O)c2c(SCCO)sc(-c3ccccn3)c2C1	20	–	–	–	–	-39
CC1(C)CC(=O)c2c(SC(C)(C)C)sc(-c3cc[nH]n3)c2C1	> 2	> 300	> 300	> 300	170	–
CCSc1sc(-c2cc[nH]n2)c2c1C(=O)CC(C)(C)C2	10	–	–	–	–	–
CC1(C)CC(=O)c2csc(-c3cc[nH]n3)c2C1	–	> 300	> 300	> 300	> 300	–
CSc1sc(-c2ccccc2)c2c1C(=O)CC(C)(C)C2	–	> 300	> 300	> 300	> 300	–
CC(C)Nc1sc(-c2cc[nH]n2)c2c1C(=O)CC(C)(C)C2	22	44	72	87	3.9	-2
COc1sc(-c2cc[nH]n2)c2c1C(=O)CC(C)(C)C2	> 5	> 300	> 300	> 300	67	–
CSc1sc(-c2cccnc2)c2c1C(=O)CC(C)(C)C2	28	–	–	–	–	-40
CSc1sc(-c2ccncc2)c2c1C(=O)CC(C)(C)C2	19	–	–	–	–	-20
CC1(C)CC(=O)c2c(Sc3cccs3)sc(-c3cc[nH]n3)c2C1	8	7.6	10	18	2.4	–
CC1(C)CC(=O)c2c(SCCO)sc(-c3cc[nH]n3)c2C1	11	–	–	–	–	–
CC1(C)CC(=O)c2c(SCCCO)sc(-c3nccs3)c2C1	17	48	79	48	4.7	25
